Legend:
[1] = target: T1, Muscarinic acetylcholine receptor M2 (Homo sapiens, UniProt P08172); assay: Displacement of [3H] NMS from muscarinic M2 receptor (unknown origin)
T1 sequence (P08172 whole entry): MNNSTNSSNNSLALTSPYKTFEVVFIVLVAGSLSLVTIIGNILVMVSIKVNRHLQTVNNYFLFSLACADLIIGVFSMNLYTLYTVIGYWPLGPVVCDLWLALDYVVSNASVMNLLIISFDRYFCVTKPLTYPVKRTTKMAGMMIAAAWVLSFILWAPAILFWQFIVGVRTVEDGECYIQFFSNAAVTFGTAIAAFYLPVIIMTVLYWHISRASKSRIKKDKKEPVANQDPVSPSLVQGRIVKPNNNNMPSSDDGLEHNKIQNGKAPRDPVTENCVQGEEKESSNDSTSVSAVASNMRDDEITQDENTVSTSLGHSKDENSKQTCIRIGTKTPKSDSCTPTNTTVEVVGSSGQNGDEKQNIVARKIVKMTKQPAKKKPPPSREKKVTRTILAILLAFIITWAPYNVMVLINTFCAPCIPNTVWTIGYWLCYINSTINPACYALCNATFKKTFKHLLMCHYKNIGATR
Outline: (§1)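 Radioligand competition binding; Ki given as mean ± SD from two individual experiments, each run in triplicate.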

[2] = target: D(3) dopamine receptor (Homo sapiens, UniProt P35462); assay: Displacement of [3H] Spiperone from human D3 receptor expressed in CHO cells by competitive radioligand binding assay; assay type: cell-based
Sequence of D(3) dopamine receptor (P35462 whole entry): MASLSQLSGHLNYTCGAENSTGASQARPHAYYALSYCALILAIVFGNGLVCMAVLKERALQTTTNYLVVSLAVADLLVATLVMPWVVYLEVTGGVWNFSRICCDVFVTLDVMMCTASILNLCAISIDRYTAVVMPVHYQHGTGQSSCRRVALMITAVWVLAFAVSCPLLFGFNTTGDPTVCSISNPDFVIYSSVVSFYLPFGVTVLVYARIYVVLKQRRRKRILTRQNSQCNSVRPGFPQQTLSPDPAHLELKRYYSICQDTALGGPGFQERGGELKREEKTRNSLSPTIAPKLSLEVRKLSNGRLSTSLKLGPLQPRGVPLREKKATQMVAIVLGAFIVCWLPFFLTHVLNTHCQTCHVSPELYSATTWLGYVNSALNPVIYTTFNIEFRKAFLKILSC

[3] = target: T2, D(4) dopamine receptor (Homo sapiens, UniProt P21917); assay: Agonist activity at human D4 receptor expressed in HEK293T cells co-expressing G-alphaqi assessed as accumulation of inositol monophosphate using d2-labelled IP1 conjugate incubated for 90 mins by HTRF assay; assay type: functional, cell-based
T2 sequence (P21917 whole entry): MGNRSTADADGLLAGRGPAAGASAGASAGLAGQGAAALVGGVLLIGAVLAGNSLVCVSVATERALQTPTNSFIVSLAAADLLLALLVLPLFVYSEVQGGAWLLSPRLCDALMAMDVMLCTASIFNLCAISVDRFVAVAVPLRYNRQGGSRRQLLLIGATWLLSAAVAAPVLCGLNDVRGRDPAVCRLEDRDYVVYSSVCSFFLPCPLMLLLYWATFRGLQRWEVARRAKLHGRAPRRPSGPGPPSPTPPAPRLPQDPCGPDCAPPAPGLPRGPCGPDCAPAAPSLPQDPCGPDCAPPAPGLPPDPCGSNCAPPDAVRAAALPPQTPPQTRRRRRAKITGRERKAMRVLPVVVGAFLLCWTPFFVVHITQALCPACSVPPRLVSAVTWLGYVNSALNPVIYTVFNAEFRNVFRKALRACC

[4] = organism: Homo sapiens; assay: Selectivity index, ratio of Ki for displacement of [3H] Spiperone from human D3 receptor expressed in CHO cells to Ki for displacement of [3H] Spiperone from human D4.4 receptor expressed in CHO cells; assay type: cell-based
Outline: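 Competition binding against [3H]spiperone on membranes of CHO cells stably expressing cloned human D2L, D2S, D3 or D4.4 receptors. Ki from monophasic curve fits; mean ± SEM of three to seven experiments, each in triplicate. Selectivity calculated as Ki(D2L, D2S or D3) divided by Ki(D4.4).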

[5] = target: Kappa-type opioid receptor (Homo sapiens, UniProt P41145); assay: Displacement of [3H] diprenorphine from kappa opioid receptor (unknown origin); outline: as §1
Sequence of Kappa-type opioid receptor (P41145 whole entry): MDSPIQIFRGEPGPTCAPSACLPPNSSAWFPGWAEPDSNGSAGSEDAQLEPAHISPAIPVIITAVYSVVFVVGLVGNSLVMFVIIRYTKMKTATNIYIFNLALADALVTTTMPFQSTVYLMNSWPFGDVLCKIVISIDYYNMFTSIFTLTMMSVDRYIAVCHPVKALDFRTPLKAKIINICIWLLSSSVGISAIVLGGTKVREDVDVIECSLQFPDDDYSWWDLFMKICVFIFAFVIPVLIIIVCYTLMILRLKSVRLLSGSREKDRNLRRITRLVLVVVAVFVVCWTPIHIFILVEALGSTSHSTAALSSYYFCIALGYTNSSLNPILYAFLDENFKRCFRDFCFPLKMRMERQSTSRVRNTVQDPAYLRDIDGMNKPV

[6] = target: Mu-type opioid receptor (Homo sapiens, UniProt P35372); assay: Displacement of [3H] diprenorphine from mu opioid receptor (unknown origin); outline: as §1
Sequence of Mu-type opioid receptor (P35372 whole entry): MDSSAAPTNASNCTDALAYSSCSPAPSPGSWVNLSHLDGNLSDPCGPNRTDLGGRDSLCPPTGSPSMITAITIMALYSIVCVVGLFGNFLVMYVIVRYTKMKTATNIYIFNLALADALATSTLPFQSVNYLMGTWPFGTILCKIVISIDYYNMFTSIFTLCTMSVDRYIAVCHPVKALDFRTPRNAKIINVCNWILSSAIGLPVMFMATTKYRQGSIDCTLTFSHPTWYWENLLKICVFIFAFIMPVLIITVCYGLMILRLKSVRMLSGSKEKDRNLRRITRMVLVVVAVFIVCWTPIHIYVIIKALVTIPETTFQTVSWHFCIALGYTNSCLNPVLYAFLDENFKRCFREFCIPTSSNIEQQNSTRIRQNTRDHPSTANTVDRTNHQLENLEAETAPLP

[7] = target: T3, Muscarinic acetylcholine receptor M1 (Homo sapiens, UniProt P11229); assay: Displacement of [3H] NMS from muscarinic M1 receptor (unknown origin); outline: as §1
T3 sequence (P11229 whole entry): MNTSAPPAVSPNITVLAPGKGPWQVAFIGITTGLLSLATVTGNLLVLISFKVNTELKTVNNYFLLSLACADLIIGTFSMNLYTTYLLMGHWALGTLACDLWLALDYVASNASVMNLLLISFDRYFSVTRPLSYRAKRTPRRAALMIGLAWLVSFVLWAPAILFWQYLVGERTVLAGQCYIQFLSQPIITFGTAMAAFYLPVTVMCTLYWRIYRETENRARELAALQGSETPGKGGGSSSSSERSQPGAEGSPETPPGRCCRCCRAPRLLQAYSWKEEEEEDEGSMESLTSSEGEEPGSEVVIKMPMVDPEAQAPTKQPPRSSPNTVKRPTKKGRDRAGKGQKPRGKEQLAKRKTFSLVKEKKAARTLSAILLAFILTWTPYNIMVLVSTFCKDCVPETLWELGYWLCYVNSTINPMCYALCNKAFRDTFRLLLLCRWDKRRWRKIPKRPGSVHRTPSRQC

[8] = target: D(2) dopamine receptor (Homo sapiens, UniProt P14416); assay: Displacement of [3H] Spiperone from human D2S receptor expressed in CHO cells by competitive radioligand binding assay; assay type: cell-based
Sequence of D(2) dopamine receptor (P14416 whole entry): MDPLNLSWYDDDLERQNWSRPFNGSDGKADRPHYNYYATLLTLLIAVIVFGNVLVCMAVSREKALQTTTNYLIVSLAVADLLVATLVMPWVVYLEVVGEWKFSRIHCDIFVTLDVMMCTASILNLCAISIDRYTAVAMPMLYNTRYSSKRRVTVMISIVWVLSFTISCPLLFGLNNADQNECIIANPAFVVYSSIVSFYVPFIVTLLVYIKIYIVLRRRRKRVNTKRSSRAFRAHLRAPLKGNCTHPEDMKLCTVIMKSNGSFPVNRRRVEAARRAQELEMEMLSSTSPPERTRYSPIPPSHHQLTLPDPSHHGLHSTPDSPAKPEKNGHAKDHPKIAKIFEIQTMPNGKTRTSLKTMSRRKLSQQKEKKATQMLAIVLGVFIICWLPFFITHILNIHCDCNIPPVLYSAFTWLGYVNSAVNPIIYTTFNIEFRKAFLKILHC

[9] = target: 5-hydroxytryptamine receptor 2A (Homo sapiens, UniProt P28223); assay: Displacement of [3H] Ketanserin from 5HT2A receptor (unknown origin)
Sequence of 5-hydroxytryptamine receptor 2A (P28223 whole entry): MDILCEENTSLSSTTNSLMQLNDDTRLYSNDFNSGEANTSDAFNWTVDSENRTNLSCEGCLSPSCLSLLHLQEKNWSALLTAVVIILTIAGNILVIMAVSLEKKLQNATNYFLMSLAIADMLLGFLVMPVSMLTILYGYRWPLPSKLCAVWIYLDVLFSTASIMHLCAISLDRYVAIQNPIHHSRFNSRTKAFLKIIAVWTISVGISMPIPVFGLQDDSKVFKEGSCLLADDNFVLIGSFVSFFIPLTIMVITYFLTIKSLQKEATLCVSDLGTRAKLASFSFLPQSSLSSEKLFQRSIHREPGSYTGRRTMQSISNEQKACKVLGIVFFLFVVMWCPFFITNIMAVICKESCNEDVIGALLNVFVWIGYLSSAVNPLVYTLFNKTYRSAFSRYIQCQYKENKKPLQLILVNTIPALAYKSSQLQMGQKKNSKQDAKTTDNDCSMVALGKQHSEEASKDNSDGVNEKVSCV

[10] = target: T4, Alpha-2A adrenergic receptor (Homo sapiens, UniProt P08913); assay: Displacement of [3H] RX821002 from alpha2A adrenergic receptor (unknown origin)
T4 sequence (P08913 whole entry): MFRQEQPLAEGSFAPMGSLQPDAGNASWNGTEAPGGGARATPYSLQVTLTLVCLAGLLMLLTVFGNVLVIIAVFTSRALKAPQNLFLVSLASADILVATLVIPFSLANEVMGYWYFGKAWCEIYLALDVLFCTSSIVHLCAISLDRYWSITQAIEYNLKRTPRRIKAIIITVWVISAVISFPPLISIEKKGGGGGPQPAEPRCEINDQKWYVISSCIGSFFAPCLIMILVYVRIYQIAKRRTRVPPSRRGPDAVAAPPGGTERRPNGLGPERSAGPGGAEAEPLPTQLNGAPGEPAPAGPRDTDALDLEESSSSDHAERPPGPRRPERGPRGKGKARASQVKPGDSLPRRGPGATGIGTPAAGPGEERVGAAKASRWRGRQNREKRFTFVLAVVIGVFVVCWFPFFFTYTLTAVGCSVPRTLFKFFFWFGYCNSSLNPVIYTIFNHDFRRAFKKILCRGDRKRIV

Q: Which results are given for COc1ccccc1N1CCN(CCCNC(=O)NN(Cc2ccc(F)cc2)c2ccccc2)CC1?
A: Ki [1]: 17 µM; Ki [2]: 310 nM; EC50 [3]: 41 nM; Ratio Ki [4]: 560; Ki [5]: 4.3 µM; Ki [6]: 2300 nM; Ki [7]: 15 µM; Ki [8]: 110 nM; Ki [9]: 130 nM; Ki [10]: 860 nM

From ChEMBL document CHEMBL4321823, “Benzyl Phenylsemicarbazides: A Chemistry-Driven Approach Leading to G Protein-Biased Dopamine D4 Receptor Agonists with High Subtype Selectivity” (J Med Chem, 2019)
